Screening data deposited in PubChem by several laboratories.
STAT3 act-1: activators of IL-6 induced STAT3 signaling; U3A cells, IL-6 STAT3-luciferase reporter, luminescence; 100% = signal with IL-6 EC80 alone; activation (% of control), % at 5.6 µM; 190,000 compounds, 0.91% hits;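 active means activation above the screen-wide mean of compound activation plus 3 SD, cut at about 130% in these data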;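 further: 0% = background luminescence of wells with medium and substrate only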
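system = STAT3-luciferase reporter U3A cells | reagent = IL-6 stimulus at 33 ng/mL final | timing = 1 h compound pre-exposure, 6 h IL-6 stimulation, 37 °C | measured by = luminescence | evaluation = % activation versus median of IL-6-stimulated wells | control set = IL-6-only wells as 100% reference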
STAT1 inh: reduces IFN-gamma driven STAT1 reporter signal | NIH 3T3 STAT1-luciferase reporter, luminescence | inhibition, % at 5.5 µM | 200,000 compounds, 0.35% hits;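 active means inhibition above a set limit, the mean inhibition across all tested compounds plus 3 SD, cut at about 34% in these data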;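 further: 0% = IFN-gamma with DMSO and 100% = IFN-gamma with 300 µM nifuroxazide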
APP 5'UTR act: activates APP 5'UTR luciferase reporter; SH-SY5Y APP 5'UTR luciferase reporter, luminescence; zero percent = DMSO vehicle wells; activation, % at 2 µM; AID 1276; 190,000 compounds, 1% hits;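 active means activation above a set limit, based on mean plus 3 SD of controls, cut at about 140% in these data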
STAT3 inh: STAT3 signaling inhibition; AID 862; U3A cells, IL-6 STAT3-luciferase reporter, luminescence; host cell line lacks STAT1; inhibition, % at 5.5 µM; 190,000 compounds, 0.89% hits;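 active means inhibition above the mean inhibition across all screened compounds plus 3 SD, cut at about 44% in these data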;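 further: 0% = DMSO only wells and 100% = 100 µM nifuroxazide control wells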
NF-kB neuron act: NF-kB expression increase, human neuronal cells; NF-kB reporter expression; hits give high values; 190,000 compounds, 1.6% hits; fold change at 12.5 µM; AID 1239; in the data active means fold change above about 3.3
STAT1 act-1: increases IFN-gamma driven STAT1 reporter signal | 200,000 compounds, 2.6% hits | NIH 3T3 STAT1-luciferase reporter, luminescence; 100% = IFN-gamma alone, no compound | activation (% of control), % at 5.5 µM;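 active means activation above the screen-wide mean activation plus 3 SD, cut at about 130% in these data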;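 further: raw ratio to IFN-gamma control signal so 100% means no change and 0% no light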
STAT3 act-2: confirmation of STAT3 signaling activators | shares compounds with STAT3 act-1 | U3A STAT3-luciferase reporter, IL-6 potentiation, luminescence; U3A cells lack STAT1; 100 means same as IL-6 alone | potentiation (% of control), % at 5.7 µM | 1,200 compounds, 64% hits | AID 1267;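 active means percent activation of the STAT3 luciferase reporter above a set limit taken from the earlier primary screen, cut at about 130% in these data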;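 further: 0% = background signal of medium plus substrate and 100% = median of IL-6 with DMSO wells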
NFkB act STAT3ct: activates NF-kappaB, counter-screen to STAT3 activators | human cells, NF-kappaB reporter activation | activation (% of control), % at 5.7 µM | 1,200 compounds, 11% hits | shares compounds with STAT3 act-1; in the data active means activation above about 120%;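 further: reporter induced by TNF-alpha stimulation; 100% = median of stimulated DMSO wells and 0% = no signal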
STAT1 act-2: activates STAT1, counter-screen to STAT3 activators; shares compounds with STAT3 act-1; NIH 3T3 STAT1-luciferase reporter, IFN-gamma, luminescence; activation (% of control), % at 5.7 µM; 1,200 compounds, 13% hits;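 active means activation above the solvent-only control well mean plus 3 SD, set per screening run, cut at about 120% in these data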;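 further: 100% = IFN-gamma with DMSO median signal so 100% means no change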
Active calls of the source: *. Sampled rows, rich in hits. Any-hit rate of the full collection: about 4.9%.

Cc1ccc(-n2c(C)nc3oc4ccccc4c(=O)c3c2=O)cc1 was read as STAT3 act-1 149*, STAT1 inh -19, APP 5'UTR act 89, STAT3 inh -55, NF-kB neuron act 3, STAT1 act-1 117, STAT3 act-2 159*, NFkB act STAT3ct 122* and STAT1 act-2 135*.
`CCCC1=Nc2cc(C(=O)NCCCOCC)ccc2Sc2ccccc21` gave STAT3 act-1 137*, STAT1 inh -21, APP 5'UTR act -97, STAT3 inh -42, NF-kB neuron act 3, STAT1 act-1 118, STAT3 act-2 114, NFkB act STAT3ct 156* and STAT1 act-2 107.
For CC12CCC(C/C1=N\N=C1\NC(=O)/C(=C\c3ccc(Cl)cc3)S1)C2(C)C (configuration not stated) the results were STAT3 act-1 98, STAT1 inh -10, APP 5'UTR act 6, STAT3 inh 5, NF-kB neuron act 0.95 and STAT1 act-1 109.
`CC(C)S(=O)(=O)N1CCCC(C(=O)c2cccc(Cl)c2)C1` (configuration not stated) gave STAT3 act-1 98, STAT1 inh 4, APP 5'UTR act -2, STAT3 inh 8, NF-kB neuron act 1 and STAT1 act-1 96.
Screening CCOc1ccc(Br)cc1S(=O)(=O)Nc1cccc(S(=O)(=O)N(C)c2ccccc2)c1 returned STAT3 act-1 100, STAT1 inh 5, APP 5'UTR act -5, STAT3 inh 2, NF-kB neuron act 1.2 and STAT1 act-1 96.
Screening CCNc1nc(NCC)n2c(SC(C(=O)Nc3cc(C)ccc3OC)c3ccccc3)nnc2n1 (configuration not stated) returned STAT3 act-1 83, STAT1 inh 15, APP 5'UTR act 7, STAT3 inh 22, NF-kB neuron act 0.62 and STAT1 act-1 87.
CCN(CC)c1ccc(CN2CCC(C(=O)NCc3ccc(C)cc3)CC2)cc1 was read as STAT3 act-1 98, STAT1 inh 13, APP 5'UTR act 10, STAT3 inh 6, NF-kB neuron act 0.61 and STAT1 act-1 87.
`CC(/C=N/N1CCN(c2ccccc2)CC1)=C\c1ccccc1` gave STAT3 act-1 99, STAT1 inh -2, APP 5'UTR act 2, STAT3 inh 6, NF-kB neuron act 1.6 and STAT1 act-1 102.
For Cc1ccccc1C(=O)NNC(=O)c1ccoc1C the results were STAT3 act-1 101, STAT1 inh 5, APP 5'UTR act 9, STAT3 inh 0, NF-kB neuron act 1.3 and STAT1 act-1 96.
Screening Cn1nc(-c2ccc(Cl)cc2)c2cc(C(=O)N3CCOCC3)sc21 returned STAT3 act-1 122, STAT1 inh -2, APP 5'UTR act 8, STAT3 inh -17, NF-kB neuron act 0.58 and STAT1 act-1 102.
O=C(CCCOc1ccccc1)N1CCCc2ccccc21 was read as STAT3 act-1 103, STAT1 inh -20, APP 5'UTR act 20, STAT3 inh -4, NF-kB neuron act 1.7 and STAT1 act-1 113.
Screening Brc1cc(Br)c2nc(-c3cccs3)ccc2c1 returned STAT3 act-1 145*, STAT1 inh -7, APP 5'UTR act -6, STAT3 inh -48, NF-kB neuron act 1.4, STAT1 act-1 107, STAT3 act-2 133, NFkB act STAT3ct 115 and STAT1 act-2 125*.
`Cc1nc2c(n1C1CCCCC1)C(=O)c1ccccc1C2=O` gave STAT3 act-1 170*, STAT1 inh -2, APP 5'UTR act 5, STAT3 inh -70, NF-kB neuron act 1.8, STAT1 act-1 102, STAT3 act-2 137*, NFkB act STAT3ct 98 and STAT1 act-2 99.
For Cc1cccc(COc2ncnc3nc[nH]c23)c1 the results were STAT3 act-1 106, STAT1 inh 1, APP 5'UTR act 3, STAT3 inh -7, NF-kB neuron act 1.1 and STAT1 act-1 99.
`CC1CCCC(C)N1C(=O)Cn1cc(/C=C2/C(=O)Nc3ccccc32)c2ccccc21` (configuration not stated) gave STAT3 act-1 158*, STAT1 inh -4, APP 5'UTR act 10, STAT3 inh -70, NF-kB neuron act 0.56, STAT1 act-1 102, STAT3 act-2 151*, NFkB act STAT3ct 99 and STAT1 act-2 103.
Cc1nn(CCC(=O)NNC(=S)Nc2ccc([N+](=O)[O-])cc2)c(C)c1[N+](=O)[O-] was read as STAT3 act-1 140*, STAT1 inh 4, APP 5'UTR act -5, STAT3 inh -47, NF-kB neuron act 1.3, STAT1 act-1 95, STAT3 act-2 136*, NFkB act STAT3ct 104 and STAT1 act-2 102.
Screening O=S(=O)(Nc1nc2ccccc2s1)c1ccc(Br)s1 returned STAT3 act-1 142*, STAT1 inh 1, STAT3 inh -47, NF-kB neuron act 0.93, STAT1 act-1 100, STAT3 act-2 134*, NFkB act STAT3ct 107 and STAT1 act-2 97.
Screening Cc1ccc2[nH]c(=O)cc(C(=O)OC(C)C)c2c1 returned STAT3 act-1 102, STAT1 inh -4, APP 5'UTR act 6, STAT3 inh 2, NF-kB neuron act 1.2 and STAT1 act-1 101.
Screening CC(=O)/C(N=Nc1cc(C)ccc1O)=C(\C)O returned STAT3 act-1 149*, STAT1 inh 10, APP 5'UTR act 3, STAT3 inh -53, NF-kB neuron act 1.2, STAT1 act-1 89, STAT3 act-2 150*, NFkB act STAT3ct 107 and STAT1 act-2 97.
For COCCCN(CC(=O)Nc1ccc(N2CCOCC2)cc1)S(=O)(=O)c1ccccc1 the results were STAT3 act-1 109, STAT1 inh -11, APP 5'UTR act -5, STAT3 inh -7, NF-kB neuron act 0.81 and STAT1 act-1 108.
NS(=O)(=O)c1ccc(Oc2ccc(S(N)(=O)=O)cc2)cc1 was read as STAT3 act-1 99, STAT1 inh 10, APP 5'UTR act 15, STAT3 inh 3, NF-kB neuron act 1.1 and STAT1 act-1 89.
COc1ccc(CNC(=O)C(NC(C)=O)C(=O)Nc2ccc(C(C)C)cc2)cc1 (configuration not stated) was read as STAT3 act-1 102, STAT1 inh -7, APP 5'UTR act 30, STAT3 inh 2, NF-kB neuron act 1.1 and STAT1 act-1 106.
Screening CCOc1cccc2cc(C(=O)NCCC3=CCCCC3)c(=O)oc12 returned STAT3 act-1 99, STAT1 inh -3, APP 5'UTR act -7, STAT3 inh 6, NF-kB neuron act 1.2 and STAT1 act-1 100.
